We go through 14 compounds from ChEMBL document CHEMBL1121696, “Antimicrobial 3-methyleneflavanones” (1981).

The subject of one assay is Aspergillus niger. In words: Antimicrobial activity against Aspergillus niger (ATCC 16404). The class given is functional. Summed up: (§1)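 Spores came from Eugon agar slants grown 1 week at 32 °C, suspended at 10⁶/mL in Eugon broth or saline, and applied by Steers replicator. The lowest inhibitory concentration was read after 48-72 h at 32 °C.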
For assay [1], the system named is Candida albicans. The experiment in a line: Compound was tested for the antimicrobial activity against Candida albicans (ATCC 10231, NRRL Y-477); Range is 25-50. The class given is functional. In outline:
(§2)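 Agar dilution MIC. Stocks and twofold serial dilutions in DMF or 50% aqueous DMF were mixed 1:100 into molten Eugon agar, giving final 100, 50, 25, 12.5, 6.2, 3.1 mcg/mL (further dilutions sometimes) and ≤1% DMF. Inocula came from 24 h Eugon agar slants at 32 °C, suspended at 10⁶ cells/mL and applied with a Steers replicator. MIC (lowest concentration inhibiting growth) was read after 24 h at 32 °C.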

The test system of the next assay is Enterococcus faecalis. In words: Antimicrobial activity against Streptococcus faecalis (ATCC 10541). The class given is functional. Summed up: as §2
The subject of assay [2] is Staphylococcus aureus. In words: Antimicrobial activity against Staphylococcus aureus (ATCC 6538, NRRL B2747). The class given is functional. In outline:
as §2

Assay [3] deals with Trichophyton benhamiae. The experiment in a line: Compound was tested for the antimicrobial activity against Trichophyton mentagrophytes (ATCC 4807); Range is 6.2-12.5. The class given is functional, Arthroderma benhamiae. Summed up: as §1
Assay [4] has as its system Trichophyton benhamiae. In words: Compound was tested for the antimicrobial activity against Trichophyton mentagrophytes (ATCC 4807); Range is <3.1-25. The class given is functional, Arthroderma benhamiae. In outline: as §1
For assay [5], the system named is Candida albicans. The experiment in a line: Antimicrobial activity against Candida albicans (ATCC 10231, NRRL Y-477). The class given is functional. In outline: as §2
Assay [6] relates to Trichophyton benhamiae. The experiment in a line: Compound was tested for the antimicrobial activity against Trichophyton mentagrophytes (ATCC 4807); Range is 100 to >100. The class given is functional, Arthroderma benhamiae. Summed up:
as §1

Assay [7] deals with Trichophyton benhamiae. In words: Antimicrobial activity against Trichophyton mentagrophytes (ATCC 4807). The class given is functional, Arthroderma benhamiae. Summed up:
as §1

Assay [8] deals with Candida albicans. In words: Compound was tested for the antimicrobial activity against Candida albicans (ATCC 10231, NRRL Y-477); Range is 25 to >100. The format is functional. Summed up:
as §2

The subject of assay [9] is Staphylococcus aureus. In words: Antimicrobial activity against Staphylococcus aureus (ATCC 6538, NRRL B2747); Range is <3.1-6.2. The format is functional. Summed up: as §2
The test system of assay [10] is Trichophyton benhamiae. The experiment in a line: Compound was tested for the antimicrobial activity against Trichophyton mentagrophytes (ATCC 4807); Range is 6.2-25. The format is functional, Arthroderma benhamiae. Summed up:
as §1

Assay [11] deals with Trichophyton benhamiae. In words: Compound was tested for the antimicrobial activity against Trichophyton mentagrophytes (ATCC 4807); Range is 6.1-12.5. The class given is functional, Arthroderma benhamiae. In outline: as §1
For assay [12], the system named is Candida albicans. The experiment in a line: Compound was tested for the antimicrobial activity against Candida albicans (ATCC 10231, NRRL Y-477); Range is 50-100. The class given is functional. Summed up:
as §2

Assay [13] concerns Trichophyton benhamiae. The experiment in a line: Compound was tested for the antimicrobial activity against Trichophyton mentagrophytes (ATCC 4807); Range is 25-50. The format is functional, Arthroderma benhamiae. In outline:
as §1

For assay [14], the system named is Trichophyton benhamiae. The experiment in a line: Compound was tested for the antimicrobial activity against Trichophyton mentagrophytes (ATCC 4807); Range is <3.1-6.2. The class given is functional, Arthroderma benhamiae. Summed up: as §1
In assay [15] the test system is Trichophyton benhamiae. In words: Compound was tested for the antimicrobial activity against Trichophyton mentagrophytes (ATCC 4807); Range is 50 to >100. The class given is functional, Arthroderma benhamiae. In outline:
as §1

The test system of assay [16] is Staphylococcus aureus. The experiment in a line: Compound was tested for the antimicrobial activity against Staphylococcus aureus (ATCC 6538, NRRL B2747); Range is 50-100. The format is functional. Summed up: as §2
Assay [17] deals with Trichophyton benhamiae. The experiment in a line: Compound was tested for the antimicrobial activity against Trichophyton mentagrophytes (ATCC 4807); Range is 12.5-25. The format is functional, Arthroderma benhamiae. In outline:
as §1

For assay [18], the system named is Candida albicans. In words: Compound was tested for the antimicrobial activity against Candida albicans (ATCC 10231, NRRL Y-477); Range is 100 to >100. The format is functional. In outline: as §2

≈ marks a conversion by molar mass, not a printed value.

Take `C=C1COc2ccccc2C1=O`: the MIC is 100 µg/mL (≈ 624 µM) in the assay on Aspergillus niger; 25 µg/mL (≈ 156 µM) against Candida albicans [1]; 100 µg/mL (≈ 624 µM) in the assay on Enterococcus faecalis; 50 µg/mL (≈ 312 µM) against Staphylococcus aureus [2]; 6.2 µg/mL (≈ 38.7 µM) with Trichophyton benhamiae [3].
As to `C=C1C(=O)c2ccccc2OC1c1ccc(Cl)cc1` (configuration not stated), the MIC with Staphylococcus aureus [2] and against Trichophyton benhamiae [4] was less than 3.1 µg/mL throughout.
`C=C1C(=O)c2cc(Br)ccc2OC1c1ccccc1` (configuration not stated): the MIC is greater than 100 µg/mL against Aspergillus niger; greater than 100 µg/mL against Candida albicans [5]; greater than 100 µg/mL in the assay with Enterococcus faecalis; 50 µg/mL (≈ 159 µM) in the assay with Staphylococcus aureus [2]; greater than 100 µg/mL with Trichophyton benhamiae [6].
In the assay on Trichophyton benhamiae [7], `C=C1C(=O)c2cc(C)ccc2OC1c1ccccc1` (configuration not stated) came in with an MIC of 6.2 µg/mL (≈ 24.8 µM).
For the compound `C=C1C(=O)c2ccccc2OC1c1ccc2ccccc2c1` (configuration not stated), the MIC was greater than 100 µg/mL against Aspergillus niger; greater than 25 µg/mL against Candida albicans [8]; 50 µg/mL (≈ 175 µM) with Enterococcus faecalis; less than 3.1 µg/mL with Staphylococcus aureus [9]; 6.2 µg/mL (≈ 21.7 µM) in the assay with Trichophyton benhamiae [10].
As to `C=C1C(=O)c2ccccc2OC1c1ccc(Br)cc1` (configuration not stated), the MIC against Staphylococcus aureus [9] was less than 3.1 µg/mL; against Trichophyton benhamiae [11], 6.1 µg/mL (≈ 19.4 µM).
Regarding `C=C1C(=O)c2ccccc2OC1(C)C`, the MIC was greater than 100 µg/mL with Aspergillus niger; 50 µg/mL (≈ 266 µM) in the assay on Candida albicans [12]; greater than 100 µg/mL against Enterococcus faecalis; greater than 100 µg/mL against Staphylococcus aureus [2]; 25 µg/mL (≈ 133 µM) against Trichophyton benhamiae [13].
For `C=C1C(=O)c2ccccc2OC1(c1ccccc1)c1cccs1` (configuration not stated), the MIC with Trichophyton benhamiae [10] amounted to 6.2 µg/mL (≈ 19.5 µM).
`C=C1C(=O)c2ccccc2OC1c1ccccc1` (configuration not stated): the values for the MIC with Aspergillus niger and against Trichophyton benhamiae [3] were 100 µg/mL (≈ 423 µM) and 6.2 µg/mL (≈ 26.2 µM), respectively.
Turning to `C=C1C(=O)c2ccccc2OC1c1ccc(C)cc1` (configuration not stated), in the assay with Trichophyton benhamiae [14], the MIC is less than 3.1 µg/mL.
Turning to `C=C1C(=O)c2ccccc2SC1c1ccccc1` (configuration not stated), the MIC against Aspergillus niger was greater than 100 µg/mL; with Candida albicans [5], greater than 100 µg/mL; in the assay on Enterococcus faecalis, greater than 100 µg/mL; in the assay with Trichophyton benhamiae [15], greater than 50 µg/mL; against Staphylococcus aureus [16], 50 µg/mL (≈ 198 µM).
Turning to `O=C1/C(=C/Cl)C(c2ccccc2)Oc2ccccc21` (configuration not stated), the MIC against Aspergillus niger, against Candida albicans [5], with Enterococcus faecalis, in the assay with Staphylococcus aureus [2] and with Trichophyton benhamiae [7] was greater than 100 µg/mL in each case.
For the compound `C=C1C(=O)c2ccccc2OC1(c1ccccc1)c1ccncc1` (configuration not stated), the values for the MIC with Trichophyton benhamiae [17] and in the assay with Candida albicans [18] were 12.5 µg/mL (≈ 39.9 µM) and greater than 100 µg/mL, respectively.
`C=C1C(=O)c2ccccc2OC1c1ccc(C#N)cc1` (configuration not stated) came in with an MIC against Trichophyton benhamiae [10] of 6.2 µg/mL (≈ 23.7 µM).

As a reminder, the MIC is the smallest concentration in the dilution series that meets the test's criterion for growth inhibition. Read a low MIC as greater potency.
